Reference: ChEMBL document CHEMBL3091285, “Cytotoxic compounds from invasive giant salvinia (Salvinia molesta) against human tumor cells” (Bioorg Med Chem Lett, 2013)

Experiments:
[1] = Cytotoxicity against human BxPC3 cells assessed as growth inhibition by WST-8 assay; format: functional; details: BXPC-3
[2] = Cytotoxicity against human PANC1 cells assessed as growth inhibition by WST-8 assay; format: functional; details: PANC-1
A549 = assay: Cytotoxicity against human A549 cells assessed as growth inhibition by WST-8 assay; format: functional
HL-60 = assay: Cytotoxicity against human HL60 cells assessed as growth inhibition by WST-8 assay; format: functional
PC-3 = assay: Cytotoxicity against human PC3 cells assessed as growth inhibition by WST-8 assay; format: functional
[3] = Cytotoxicity against human MRC5 cells assessed as growth inhibition by WST-8 assay; format: cell-based
PANC-1 = assay: Antiproliferative activity against human PANC1 cells after 12 to 48 hrs by CCK-8 assay; format: functional, cell-based
Method in brief: (§1)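 Pancreatic cancer cells (PANC-1, BxPC-3) exposed to test compound at 0 (control), 5, 10, 20, 40, 60, 80 or 100 uM, with concentration levels differing between compounds. Proliferation followed over incubation time, with viable cell number (x1,000) plotted against hours to assess dose-dependent suppression.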

BXPC-3 = assay: Antiproliferative activity against human BxPC3 cells after 12 to 48 hrs by CCK-8 assay; format: functional, cell-based; method in brief: as §1
MDA-MB-231 = assay: Cytotoxicity against human MDA-MB-231 cells assessed as growth inhibition by WST-8 assay; format: functional

Compound | GI50 [1] [µM] | GI50 [2] [µM] | GI50 (A549) [µM] | GI50 (HL-60) [µM] | GI50 (PC-3) [µM] | GI50 [3] [µM] | inhibition (PANC-1) | inhibition (BXPC-3) | GI50 (MDA-MB-231) [µM]
CC(C)C1=Cc2ccc3c(c2C(=O)C1=O)C(=O)CCC3(C)C | 20.5 | 32.1 | 24.9 | 23.3 | 19 | 20.4 |  |  | 
CC(C)c1cc2c(cc1O)[C@@]1(C)CCCC(C)(C)C1=C(O)C2=O | 25 | 23.1 | 11.1 | 11.5 | 13.2 | 20 | Dose-dependent effect | Dose-dependent effect | 
CC(C)c1ccc2c3c(ccc2c1)C(C)(C)CCC3 | > 100 | > 100 | > 100 | > 100 | > 100 | > 100 |  |  | 
CC(C)c1cc2ccc3c(c2cc1O)CCCC3(C)C | 36.4 | 37.5 | 42.2 | 50 | 43.6 | 55.4 |  |  | 
CC(C)c1cc2c(cc1O)[C@@]1(C)CCCC(C)(C)[C@@H]1C=C2 | 37.5 | 46.7 | 53.8 | 66.5 | 58.1 | 59.2 |  |  | 
CC(C)C1=C(O)C(=O)C2=C(CC[C@H]3C(C)(C)CCC[C@]23C)C1=O [ROYLEANONE] | 51 | 52.6 | 30.1 | 36.3 | 27.1 | 45.7 |  |  | 
CC(C)c1cc2c(cc1O)[C@@]1(C)CCCC(C)(C)[C@@H]1CC2=O [SUGIOL] | 36.1 | 87.9 | 79.8 | 68.6 | > 100 | > 100 |  |  | 
COc1cc2c(cc1C(C)C)C(=O)C(O)=C1C(C)(C)CCC[C@@]12C |  |  | 21.2 |  |  |  |  |  | 
CC(C)c1cc2c(cc1O)[C@@]1(C)CCCC(C)(C)C1=CC2=O | > 100 | > 100 | 84.5 | 92.8 | > 100 |  |  |  | 
CC(C)c1cc(C=O)c([C@@]2(C)CCCC(C)(C)[C@@H]2C=O)cc1O |  |  | 93.8 |  |  |  |  |  | 
CO[C@H]1c2cc(C(C)C)c(O)c(O)c2[C@@]23CCCC(C)(C)[C@@H]2[C@@H]1OC3=O |  |  | 86.5 |  |  |  |  |  | 
CC(C)c1cc2c(c(O)c1O)[C@@]1(C)CCCC(C)(C)[C@@H]1CC2=O [DEMETHYLCRYPTOJAPONOL] | 45 | 43.1 | 35 | 35.3 | 41 | 40.2 |  |  | 
CC(C)c1cc2c(cc1O)[C@@]1(C)CCCC(C)(C)[C@@H]1CC2O (some centres not stated) | 74.7 | 78.2 | 75.1 | 75.2 | 85.6 | 70.5 |  |  | 
CC(C)c1cc2c(cc1O)[C@@]1(C)CCCC(C)(C)[C@@H]1C[C@H]2CC1=CCC(O)(C(C)C)CC1 (some centres not stated) | 87.3 | 60.4 | 62.9 | 48.1 | 54.2 | 58.4 | Dose-dependent effect | Dose-dependent effect | 75
CC(C)C1=C(O)C(=O)C2=C(C=C[C@H]3C(C)(C)CCC[C@]23C)C1=O | 41.7 | 51.3 | 48 | 30 | 46.3 | 40.2 |  |  | 
CC(C)c1cc2c(cc1O)[C@@]1(C)CCCC(C)(C)[C@@H]1CC2 [FERRUGINOL] | 21.1 | 41.1 | 30.7 | 27.3 | 56.5 | 40 |  |  | 
CC(C)c1cc2c(c(O)c1O)[C@@]1(C)CCCC(C)(C)C1=C(O)C2=O [14-DEOXYCOLEON U] | 37.3 | 22.6 | 9.1 | 13.3 | 8.39 | 24.8 |  |  | > 100
